Experimental data published in ChEMBL document CHEMBL4257580, “Tanshinone-IIA-Based Analogues of Imidazole Alkaloid Act as Potent Inhibitors To Block Breast Cancer Invasion and Metastasis in Vivo” (J Med Chem, 2018).
Activity calls are given as the source filed them. The rule behind the calls is not given here.

Assays:
MDA-MB-231 [1] = test: Antiproliferative activity against human MDA-MB-231 cells after 72 hrs by MTT assay; assay type: functional, cell-based
How it was run: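 MDA-MB-231 cells grown in DMEM with 10% FBS and penicillin/streptomycin at 37 °C under 5% CO2. Seeded at 5×10^3 cells/well for 24 h, then exposed to compound across a concentration range for 72 h. MTT (5 mg/mL in PBS) added for 5 h, formazan dissolved in DMSO, absorbance read at 570 nm. Three repeats.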

HepG2 = test: Antiproliferative activity against human HepG2 cells after 72 hrs by MTT assay; assay type: functional, cell-based; details: HepG2, 72 h
How it was run: (§1)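 A549, HeLa, HepG2 and normal liver L02 cells kept in DMEM with 10% FBS at 37 °C under 5% CO2. Plated at 5×10^3 cells/well for 24 h, then treated with graded concentrations for 72 h. Viability measured by MTT reduction (5 h), formazan dissolved in DMSO and read at 570 nm. Three repeats.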

HeLa = test: Antiproliferative activity against human HeLa cells after 72 hrs by MTT assay; assay type: functional, cell-based; how it was run: as §1
L02 = test: Antiproliferative activity against human L02 cells after 72 hrs by MTT assay; assay type: cell-based; details: L02, 72 h; how it was run: as §1
MDA-MB-231 [2] = test: Antimigratory activity in human MDA-MB-231 cells at 3 uM up to 72 hrs by wound healing assay relative to control; assay type: functional
How it was run: (§2)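 Scratch assay: 1×10^5 cells/well grown to more than 80% confluence and wounded with a pipette tip. Cells then incubated with 0, 3 or 6 μM in serum-free DMEM for 72 h. The same field was imaged repeatedly over 3 days. Migration rate is wound filling, averaged over 10 fields; three independent experiments, mean ± SD.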

MDA-MB-231 [3] = test: Antimigratory activity in human MDA-MB-231 cells up to 72 hrs by wound healing assay; assay type: functional, cell-based; how it was run: as §2
MDA-MB-231 [4] = test: Antiangiogenesis activity in human MDA-MB-231 cells xenografted in fil1:EGFP transgenic zebrafish sub-intestinal vessels assessed as inhibition of cell migration at 5 uM measured every 24 hrs for 96 hrs by fluorescence microscopy; assay type: functional, cell-based
How it was run: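 Tg(fli1:EGFP) embryos at 48 hpf injected with 10–50 nL of DiI-labelled cells (~10^7 cells/mL in serum-free DMEM) into the perivitelline space near the subintestinal vessels. Ten embryos per well kept in 2 mL aquaculture water with 0 or 5 μM for 96 h. Imaged every 24 h by fluorescence microscopy; tumour area and trunk/tail fluorescence quantified, n=10/group, three experiments.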

Danio rerio [5] = test: Toxicity in […] 24 hpf fil1:EGFP transgenic zebrafish embryo assessed as inhibition of normal angiogenesis at 2 to 4 uM after 48 hrs by fluorescence microscopy; assay type: organism-based; details: in vivo
How it was run: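 Non-xenografted Tg(fli1:EGFP) embryos dechorionated at 24 hpf and incubated with 0, 2 or 4 μM for 48 h, with PTK787 as positive control. Subintestinal vessel formation imaged at 72 hpf by fluorescence microscopy. n=10/group, three independent experiments.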

Danio rerio [6] = organism: Danio rerio; test: Ecotoxicity in fil1:EGFP transgenic zebrafish embryo up to 50 uM after 96 hrs by microscopic analysis; assay type: organism-based; details: in vivo
MDA-MB-231 [7] = test: Antimetastasis activity in human MDA-MB-231 cells assessed reduction in FAK protein expression at 5 to 15 uM after 72 hrs by Western blot analysis; assay type: functional, cell-based
How it was run: (§3)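 Cells treated with 0, 5, 10 or 15 μM for 72 h. Lysates quantified by BCA, equal protein resolved on 10% tricine SDS-PAGE and transferred to nitrocellulose. Membranes blocked in 5% milk/TBST, then primary antibodies 1:1000 overnight at 4 °C and HRP secondary 1:2000 for 1 h at room temperature. Three independent experiments.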

MDA-MB-231 [8] = test: Cell cycle arrest in human MDA-MB-231 cells assessed as accumulation at S phase at 5 uM after 72 hrs by propidium iodide staining based flow cytometry (reference value: 42.60%); assay type: functional
MDA-MB-231 [9] = test: Cell cycle arrest in human MDA-MB-231 cells assessed as accumulation at G2 phase at 5 uM after 72 hrs by propidium iodide staining based flow cytometry (reference value: 8%); assay type: functional
MDA-MB-231 [10] = test: Cell cycle arrest in human MDA-MB-231 cells assessed as accumulation at S phase at 10 uM after 72 hrs by propidium iodide staining based flow cytometry (reference value: 42.60%); assay type: functional
MDA-MB-231 [11] = test: Cell cycle arrest in human MDA-MB-231 cells assessed as accumulation at G2 phase at 10 uM after 72 hrs by propidium iodide staining based flow cytometry (reference value: 8%); assay type: functional
MDA-MB-231 [12] = test: Cell cycle arrest in human MDA-MB-231 cells assessed as accumulation at G1 phase at 15 uM after 72 hrs by propidium iodide staining based flow cytometry (reference value: 49.40%); assay type: functional
MDA-MB-231 [13] = test: Induction of apoptosis in human MDA-MB-231 cells assessed as early apoptotic cells at 5 uM after 72 hrs by annexin-V/propidium iodide double staining based flow cytometry (reference value: 0.02%); assay type: functional
MDA-MB-231 [14] = test: Induction of apoptosis in human MDA-MB-231 cells assessed as late apoptotic cells at 10 uM after 72 hrs by annexin-V/propidium iodide double staining based flow cytometry (reference value: 0.12%); assay type: functional
MDA-MB-231 [15] = test: Induction of apoptosis in human MDA-MB-231 cells assessed as early apoptotic cells at 15 uM after 72 hrs by annexin-V/propidium iodide double staining based flow cytometry (reference value: 0.02%); assay type: functional
MDA-MB-231 [16] = test: Cell cycle arrest in human MDA-MB-231 cells assessed as up-regulation of p21 expression at 5 to 15 uM after 72 hrs by Western blot analysis; assay type: functional, cell-based; how it was run: as §3
MDA-MB-231 [17] = test: Induction of apoptosis in human MDA-MB-231 cells assessed as up-regulation of PARP expression at 5 to 15 uM after 72 hrs by Western blot analysis; assay type: functional, cell-based; how it was run: as §3
MDA-MB-231 [18] = test: Induction of DNA damage in human MDA-MB-231 cells assessed as increase in gammaH2AX focal positive cells up to 20 uM after 24 hrs by SYBR Green1-staining based fluorescence microscopy; assay type: functional, cell-based
MDA-MB-231 [19] = test: Induction of DNA damage in human MDA-MB-231 cells assessed as up-regulation of gammaH2AX expression at 2 to 15 uM by Western blot analysis; assay type: functional, cell-based
MDA-MB-231 [20] = test: Induction of DNA damage in human MDA-MB-231 cells assessed as down-regulation of AKT expression at 2 to 15 uM by Western blot analysis; assay type: functional, cell-based
MDA-MB-231 [21] = test: Induction of morphological changes in human MDA-MB-231 cells assessed as roughening of cell membrane surface with large and numerous particles at 5 to 20 uM after 72 hrs; assay type: functional, cell-based
MDA-MB-231 [22] = test: Antimetastasis activity in human MDA-MB-231 cells assessed as changes in cell morphology at 5 to 10 uM after 24 hrs by based laser confocal microscopy
MDA-MB-231 [23] = test: Antimetastasis activity in human MDA-MB-231 cells assessed reduction in number of paxillins at 5 to 10 uM after 24 hrs by immunofluorescence based assay
MDA-MB-231 [24] = test: Cell cycle arrest in human MDA-MB-231 cells assessed as accumulation at G1 phase at 5 uM after 24 hrs by propidium iodide staining based flow cytometry (reference value: 49.40%)

In the case of `Cc1coc2c3ccc4c(c3c3[nH]c(-c5ccc(O)cc5)nc3c12)CCCC4(C)C`, the Activity (MDA-MB-231 [1]) is reported as “Dose-dependent effect”, the IC50 (MDA-MB-231 [1]; MDA-MB-231, 72 h) is reported as 13.2 µM and the IC50 (HepG2) is reported as 21.2 µM. For the same compound, the IC50 (HeLa) was 39.8 µM, the IC50 (L02) was 49.1 µM and the Activity (MDA-MB-231 [2]) was under 50%. The Activity (MDA-MB-231 [3]) was “Dose-dependent effect”, the Activity (MDA-MB-231 [4]) was “Active” and the Activity (Danio rerio [5]) was “Non-Toxic”. For the same compound, the Activity (Danio rerio [6]) was “Non-Toxic”, the Activity (MDA-MB-231 [7]) was “Active” and the Activity (MDA-MB-231 [8]) was 46.41%. The Activity (MDA-MB-231 [9]) was 11.21%, the Activity (MDA-MB-231 [10]) was 51.5% and the Activity (MDA-MB-231 [11]) was 13.01%. For the same compound, the Activity (MDA-MB-231 [12]) was 35.37%, the Activity (MDA-MB-231 [13]) was 2.22% and the Activity (MDA-MB-231 [14]) was 0.35%. For the same compound, the Activity (MDA-MB-231 [15]) was 6.73%, the Activity (MDA-MB-231 [16]) was “Active” and the Activity (MDA-MB-231 [17]) was “Active”. For the same compound, the Activity (MDA-MB-231 [18]) was “Active”, the Activity (MDA-MB-231 [19]) was “Active” and the Activity (MDA-MB-231 [20]) was “Active”. The Activity (MDA-MB-231 [21]) was “Active”, the Activity (MDA-MB-231 [22]) was “Active” and the Activity (MDA-MB-231 [23]) was “Active”. The Activity (MDA-MB-231 [24]) was 42.38%.
